Screening results: PubChem, The Scripps Research Institute Molecular Screening Center
NPY-Y1 PAM-ag = potentiates or activates human NPY-Y1 receptor; P25929; NPY-Y1 expressing cells, potentiator/agonist activation; activation, % at 3.6 µM; 220,000 compounds, 0.37% hits; in the data active means activation above about 33%, passing the limit was not always enough;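 further: cells stimulated with NPY at EC10 then isoproterenol at EC100; 0% = low agonist plus stimulus and 100% = saturating agonist plus stimulus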
NPY-Y1 antag = blocks the human neuropeptide Y Y1 receptor. HEK293-CNG Y1 cells, membrane potential fluorescence; NPY at EC95, then isoproterenol. inhibition, % at 3.6 µM. 200,000 compounds, 1% hits;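 active means inhibition above the campaign mean inhibition of all tested compounds plus 3 SD, cut at about 20% in these data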;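 further: 0% = DMSO wells given NPY plus isoproterenol and 100% = isoproterenol alone without NPY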
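System: HEK293 cells with Y1 receptor plus CNG channel / Probe or stimulus: NPY 25 nM then isoproterenol 1 µM plus Ro 20-1724 25 µM / Compound: one concentration, 3.6 µM, in 0.4% DMSO / Schedule: compound incubation 1 h at room temperature, readout 45 min post-stimulation / Measured by: membrane potential fluorescence / Read-out: % inhibition of NPY effect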
NPY2 pot ag = potentiators or agonists of human neuropeptide Y receptor Y2; P49146; cells expressing NPY-Y2, potentiator/agonist read-out; activation, % at 3.6 µM; 220,000 compounds, 0.45% hits; AID 1359; in the data active means activation above about 27%;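 further: cells stimulated with NPY near EC25 plus isoproterenol at EC100; 0% = vehicle plus submaximal agonist and 100% = vehicle plus saturating agonist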
S1P4 antagonist = antagonists of human S1P4 receptor. O95977. S1P4-expressing cells, antagonist mode, reporter read-out. inhibition, % at 4.98 µM. 220,000 compounds, 0.26% hits; in the data active means inhibition above about 29%;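 further: 0% = wells stimulated with agonist and 100% = vehicle wells without agonist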
Target sequence (O95977 whole entry, looked up): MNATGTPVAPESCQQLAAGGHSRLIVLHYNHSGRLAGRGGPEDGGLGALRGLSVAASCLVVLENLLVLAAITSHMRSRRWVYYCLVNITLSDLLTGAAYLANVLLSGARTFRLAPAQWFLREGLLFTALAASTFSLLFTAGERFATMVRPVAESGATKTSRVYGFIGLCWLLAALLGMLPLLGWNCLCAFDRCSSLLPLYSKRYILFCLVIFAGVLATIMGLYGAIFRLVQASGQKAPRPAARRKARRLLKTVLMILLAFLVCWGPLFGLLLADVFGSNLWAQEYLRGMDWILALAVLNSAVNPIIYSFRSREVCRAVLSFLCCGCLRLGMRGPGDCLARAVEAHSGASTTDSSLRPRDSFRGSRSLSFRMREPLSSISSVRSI
S1P4 ag = activates the human S1P4 receptor | O95977 | S1P4-expressing cell line, agonist reporter assay | activation, % at 4.98 µM | AID 1509 | 220,000 compounds, 0.35% hits; in the data active means activation above about 11%;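 further: 0% = DMSO vehicle and 100% = reference agonist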
NPY Y2 blocker = blocks the human neuropeptide Y Y2 receptor | NPY-Y2 expressing cells, antagonist mode | inhibition, % at 2.7 µM | 140,000 compounds, 0.99% hits; in the data active means inhibition above about 17%;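 further: 0% = vehicle with agonist challenge and 100% = reference antagonist with challenge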
* marks the source's active call; other numbers are inactive results; · = no result given. The list is not random: actives were taken first. Their share in the collection is about 2.4%.

SMILES	NPY-Y1 PAM-ag	NPY-Y1 antag	NPY2 pot ag	S1P4 antagonist	S1P4 ag	NPY Y2 blocker
O=C(Nc1ccc([N+](=O)[O-])cc1)Nc1ccc(Cl)cc1F	8.1	-3.0	11.6	-1.6	0.1	·
COC(=O)C1C(c2ccccc2)C(C(=O)OCc2ccco2)C1c1ccccc1 (centres undefined)	-69.6	37.4*	-15.7	7.7	0.8	36.8*
O=C(CCc1nnc(CCCCc2ccccc2)o1)N1CCCCC1CCO (centres undefined)	-7.6	·	4.8	-7.3	1.4	·
CCCCCOc1ccc(Br)cc1/C(C)=N/NC1=NCCN1	-46.4	27.4*	-20.6	-9.2	0.6	54.4*
C/C(=N/NC(=O)C(O)(c1ccccc1)c1ccccc1)c1ccc([N+](=O)[O-])o1	10.4	4.9	8.9	2.7	-2.5	·
Cc1cccc(C)c1NC(=O)CSC(=O)c1sc2ccccc2c1Cl	-6.0	·	-1.0	-1.5	-1.1	·
c1ccc(-c2oc3ncnc(NCCCn4ccnc4)c3c2-c2ccccc2)cc1	-26.4	6.2	-15.8	-9.9	0.4	17.0
Cc1ccc(-c2nc(=S)c3c(n2Cc2ccco2)CCCC3)cc1	-33.0	21.4*	1.1	5.8	2.1	16.4
O=C(Cn1nnc(-c2cccc(C(F)(F)F)c2)n1)NC(=O)NCc1ccco1	-36.9	13.8	-23.2	-20.5	1.7	21.0*
O=C1CC(/C=C/c2ccccc2)=Nc2ccccc2N1	7.1	9.9	0.5	9.5	0.4	·
CC(C)(C)NCC(O)COc1c(F)cc(Br)cc1F (centres undefined)	51.1*	-7.0	65.9*	5.3	-0.9	0.5
CCN(c1ccccc1)c1cc(C)nc2ncnn12	0.8	0.2	2.8	-12.8	1.1	4.6
CC1(c2ccccc2)NC(=O)N(N)C1=O (centres undefined)	-16.9	-5.9	2.7	0.3	-1.0	·
Cc1c(C(=O)Oc2cccc3ccccc23)cnn1-c1ccccc1	-21.7	-1.2	3.5	-5.2	0.9	18.1*
CCOC(=O)C1=C(C)N(C)C(C)=C(C(=O)OCC)C1c1ccc(C(=O)OC)cc1	-15.1	35.1*	-13.3	8.9	-1.7	24.8*
CCCC(c1nnnn1C(C)(C)C)N1CCN(c2ccccc2)CC1 (centres undefined)	15.4	21.1*	-1.4	-8.4	1.2	·
CC1=NCCN1S(=O)(=O)c1cc([N+](=O)[O-])ccc1Cl	3.2	-1.7	10.2	8.9	2.0	·
C[C@@H](C(=O)N1CCNCC1)n1cc(CCCN=C(N)N)nn1	-5.2	1.3	-15.4	1.6	0.3	·
CCCCCCP(=O)(O)c1ccccc1	-70.2	-1.7	-12.9	-13.4	-2.6	4.6
O=C(Nc1cccnc1)c1ccccc1F	15.2	3.8	4.9	-17.3	-0.2	3.2
O=C(Nc1cccc(S(=O)(=O)N2CCCC2)c1)c1ccc2ccccc2n1	-3.6	12.3	-15.6	-4.3	1.9	·
Cn1c(=O)c2c(nc(CN3CCc4ccccc4C3)n2CCc2ccccc2)n(C)c1=O	4.1	26.2*	-3.5	-2.5	4.2	8.4
CCOc1ccc(Oc2c(/C=N/NC(=O)C3CC3)c(C)nn2-c2ccccc2)cc1	-38.9	13.4	-6.9	0.4	-0.2	7.8
CC(OC(=O)c1ccc2c(c1)C(=O)N(Cc1ccncc1)C2=O)C(=O)Nc1cccc(Cl)c1Cl (centres undefined)	113.6*	-10.6	103.0*	0.4	-0.4	3.9
COc1ccc(-c2nnc(SC(C)C(=O)NCc3ccc4c(c3)OCO4)n2Cc2ccco2)cc1 (centres undefined)	-2.8	37.5*	-14.5	-15.8	-1.2	51.0*
SMILES	NPY-Y1 PAM-ag	NPY-Y1 antag	NPY2 pot ag	S1P4 antagonist	S1P4 ag	NPY Y2 blocker
CC(C)CNC(=O)COC(=O)CCC(=O)c1ccc(Cl)cc1	-34.2	6.5	-22.9	-11.2	0.8	·
COc1ccc(-c2cc3ccccc3[nH]2)cc1	24.2	·	17.9	10.1	-0.7	·
Cc1ccc(NC(=S)Nc2ccc(F)cc2)c(C)c1	7.7	3.2	-7.0	-4.0	1.4	·
COc1ccccc1CCc1nnc(CCC(=O)NC(C)Cc2cccnc2)o1 (centres undefined)	-13.6	-0.8	8.8	5.2	-2.4	·
CC(NC(=O)c1cc(-c2ccc3c(c2)OCO3)nc2ccccc12)C(C)(C)C (centres undefined)	-455.8	146.8*	-118.9	7.7	-1.7	151.0*
Cc1ccccc1OCC(O)CN (centres undefined)	79.7*	-15.8	44.4*	-2.5	1.2	2.8
COc1ccc(NCc2nnc(SCC(=O)Nc3ccccc3)n2C)cc1	-0.9	-1.2	-4.5	-9.2	-0.5	·
Cn1cccc1/C=N/NC(=O)CSc1nc2ccccc2n1C	0.2	·	-11.5	-29.1	1.3	·
Cc1cc(C)c(OCC(O)CNC(C)(C)C)c(C)c1 (centres undefined)	83.6*	-9.3	87.2*	-3.6	0.1	·
CCC[N+](CC#Cc1ccccc1)(CCC)CC(=O)c1ccc(Cl)cc1	1.3	29.1*	2.7	-8.6	1.7	19.1*
c1csc(-c2csc3nc(CN4CCOCC4)nc(NCc4ccc5c(c4)OCO5)c23)c1	-59.2	44.2*	-31.1	12.4	0.7	35.8*
CCCCN(C(=O)COc1ccc(C)cc1OC)c1c(N)n(CCC)c(=O)[nH]c1=O	-4.4	·	-4.6	-4.1	0.9	·
Cc1ccc(-c2nnn(CC(=O)N(Cc3cccs3)C(C(=O)NC(C)(C)C)c3ccc(C)o3)n2)o1 (centres undefined)	-112.5	35.1*	-80.5	-13.8	-2.0	39.6*
CC(=O)Nc1ccc(NCC(O)COc2ccccc2)cc1 (centres undefined)	12.1	5.5	-3.5	-11.1	1.3	-1.4
Cc1cc2c(C)nc(-c3ccccc3)nc2o1	-77.7	6.3	2.3	-8.2	-0.6	2.5
O=C1N/C(=N\c2ccccn2)SC1Cc1ccc(Cl)cc1 (centres undefined)	13.3	-1.2	15.0	-8.3	-0.9	·
O=S(=O)(/C(=C/c1ccc(C(F)(F)F)cc1)c1nc2ccccc2[nH]1)c1ccccc1	19.6	2.9	9.9	92.2*	-1.3	0.7
Cc1ccc(NC(=O)c2cc(=O)c3ccccc3o2)cc1S(=O)(=O)N1CCOCC1	25.9	·	10.5	0.3	0.1	·
Cc1onc(-c2c(F)cccc2Cl)c1C(=O)OCC(=O)NC1CC1	-1.6	-0.6	-0.6	15.0	-1.7	·
O=C(Cn1nc(-c2ccccc2)ccc1=O)Nc1ccc(N2CCN(C(=O)c3ccccc3)CC2)cc1	32.3	-12.2	33.0*	-5.3	-1.1	-6.8
COc1cccc(CN(Cc2ccco2)C(c2ccc(F)cc2)c2nnnn2C(C)(C)C)c1 (centres undefined)	7.1	31.1*	0.6	-4.9	0.8	21.6*
CC(C)c1nnc(NC(=O)CSc2nnc(-c3ccco3)o2)s1	-2.1	-2.0	4.6	-6.7	-1.9	·
